# Laboratory results published in ChEMBL document CHEMBL1126319, “Synthesis, antiproliferative, and antiviral activity of certain 4-aminopyrrolo[2,3-d]pyridazine nucleosides: an entry into a novel series of adenosine analogues” (J Med Chem, 1992).
# Assays:
# Homo sapiens [1] = species on record: Homo sapiens; test: In vitro antiproliferative effect against growth rate of H. Ep.2 cells at 100 uM concentration; format: functional
# Procedure, shortened: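 H.Ep.2 cells receive compound at 100 μM. Growth is read by crystal violet A560-570 at days 0, 2 and 5 and expressed as growth rate, the slope of semilog cell number versus time as a percent of control.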
# [2] = Cytotoxicity of compound was determined visually in human diploid fibroblasts (HFF).
# Procedure, shortened: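 HFF cells are grown in MEM(E) with 10% FBS. Drug-induced cytopathology in uninfected cells of the HCMV plaque assay is scored 0 to 4+ at 35- and 60-fold magnification on the day of plaque staining. IC50 comes from regression against log concentration.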
# Human betaherpesvirus 5 [3] = test: Concentration required to decrease the growth rate to 50% of control was evaluated against HCMV by using plaque reduction assay.; format: functional, organism-based
# Procedure, shortened: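 HFF monolayers infected with about 50 PFU of HCMV Towne strain (plaque-purified P0 isolate) in a 0.2 mL inoculum. Compounds are dissolved in the overlay medium and plaques are counted. Percent inhibition is regressed linearly against log concentration to give the IC50. Acyclovir or ganciclovir serves as positive control. Values are averages of two to seven experiments.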
# L1210 [4] = test: In vitro antiproliferative effect against growth rate of L1210 cells at 100 uM concentration; format: functional, Mus musculus
# Procedure, shortened: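 L1210 cells are held in static suspension in Fischer's medium with compound at 100 μM. Cell counts are taken at 0, 48 and 96 h. Growth rate is the semilog slope versus time as a percent of control.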
# Human alphaherpesvirus 1 = test: Concentration required to decrease the growth rate to 50% of control was evaluated against HSV-1 by using enzyme immunoassay.
# L1210 [5] = test: Concentration required to decrease the growth rate to 50% of control was evaluated by determining their ability to inhibit growth of L1210 cells in vitro.; format: functional, cell-based; details: Mus musculus
# Procedure, shortened: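 L1210 cells are grown in static suspension in Fischer's medium. Cell number is counted at 0, 48 and 96 h across a range of compound concentrations. Growth rate is the semilog slope as a percent of control; the 48–96 h rate is used if growth slowed. IC50 is the concentration giving 50% of control growth rate.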
# Human betaherpesvirus 5 [6] = test: Concentration required to decrease the growth rate to 50% of control was evaluated against HCMV by using yield reduction assay.; format: functional
# KB = test: Cytotoxicity of compound was determined by assaying cell growth in human neoplastic cell line(KB).; format: functional, cell-based
# Procedure, shortened: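 KB cells (human epidermoid oral carcinoma) are grown in MEM(H) with 5% FBS. Growth is measured spectrophotometrically by crystal violet staining two days after drug treatment. IC50 comes from linear regression of percent inhibition against log concentration.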
# Homo sapiens [7] = species on record: Homo sapiens; test: Concentration required to decrease the growth rate to 50% of control was evaluated by determining their ability to inhibit growth of H.Ep.2 cells in vitro.; format: functional, cell-based; details: HEp-2
# Procedure, shortened: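 H.Ep.2 cells are grown in MEM (Earle's salts) with 15% bovine calf serum under 5% CO2, and 2000 cells/well are plated in MEM with 5% serum. Compounds are added 1 day later. Growth is read by crystal violet staining (A560-570) at days 0, 2 and 5 after addition. Growth rate is Td(control)/Td(treated), and IC50 is the concentration halving growth rate.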
smiles,measurement,setting,value
Nc1nncc2c1ccn2C1O[C@H](CO)[C@@H](O)[C@H]1O (stereo partly drawn),Control,Homo sapiens [1],93%
same,IC50,[2],> 100 µM
same,IC50,Human betaherpesvirus 5 [3],> 100 µM
same,Control,L1210 [4],100%
same,IC50,Human alphaherpesvirus 1,> 100 µM
Nc1nncc2c1ccn2C1O[C@H](CO)[C@@H](O)[C@@H]1O (stereo partly drawn),IC50,[2],> 100 µM
same,IC50,Human betaherpesvirus 5 [3],> 100 µM
same,IC50,L1210 [5],> 100 µM
same,Control,L1210 [4],88%
same,IC50,Human alphaherpesvirus 1,> 100 µM
Nc1nncc2c1c(Br)cn2C1O[C@H](CO)[C@@H](O)[C@H]1O (stereo partly drawn),Of control,Homo sapiens [1],6%
same,IC50,[2],100 µM
same,IC50,Human betaherpesvirus 5 [3],90 µM
same,IC90,Human betaherpesvirus 5 [6],2.2 µM
same,IC50,KB,12 µM
same,IC50,L1210 [5],24 µM
same,Control,L1210 [4],9%
same,IC50,Homo sapiens [7],5.2 µM
same,IC50,Human alphaherpesvirus 1,30 µM
Nc1ncnc2c1c(Br)cn2[C@@H]1O[C@H](CO)[C@@H](O)[C@H]1O,IC50,[2],1.2 µM
same,IC50,Human betaherpesvirus 5 [3],0.6 µM
same,IC90,Human betaherpesvirus 5 [6],3.5 µM
same,IC50,KB,3 µM
same,Control,L1210 [4],9%
same,IC50,Human alphaherpesvirus 1,4 µM
Nc1nc2c(ncn2COCCO)c(=O)[nH]1 [ACYCLOVIR],IC50,[2],> 100 µM
same,IC90,Human betaherpesvirus 5 [6],90 µM
same,IC50,KB,> 100 µM
same,IC50,Human alphaherpesvirus 1,3.4 µM
Nc1nc2c(ncn2COC(CO)CO)c(=O)[nH]1 [GANCICLOVIR],IC50,[2],> 100 µM
same,IC50,Human betaherpesvirus 5 [3],8.4 µM
same,IC90,Human betaherpesvirus 5 [6],1.8 µM
same,IC50,KB,> 100 µM
Nc1ncnc2c1ccn2[C@@H]1O[C@H](CO)[C@@H](O)[C@H]1O [TUBERCIDIN],Of control,Homo sapiens [1],0%
same,IC50,[2],0.4 µM
same,IC50,KB,1 µM
same,Control,L1210 [4],0%
same,IC50,Homo sapiens [7],0.06 µM
